# HKDC1 inhibitor: HKDC1 hexokinase inhibitors, primary screen, biochemical, fluorescence, uHTS; Q2TB90; recombinant HKDC1, G6PDH/diaphorase resazurin coupled fluorescence; inhibition, % at 20 µM; actives 0.16% (n = 340,000); AID 493160, 2011;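 active means inhibition above about 35% when tested at 20 µM, limit read from the data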;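 further: plate controls were DMSO wells with enzyme for no effect and DMSO wells lacking enzyme for full effect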
#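 Assay system: in-house recombinant HK5 (HKDC1) enzyme. Input: HKDC1 at 5 µg/mL. Medium: Tris pH 8.0 buffer with MgCl2, Tween-20, BSA, BME. Dosing: single 20 µM dose. Schedule: 90 min reaction incubation at room temperature, dark. Signal: resazurin-to-resorufin fluorescence via G6PDH and diaphorase coupling, 525/613 nm. Controls: DMSO-enzyme wells negative, buffer-substituted wells positive.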
# PfM18AAP inh: PfM18AAP inhibitors, malaria aminopeptidase, primary screen, biochemical, QFRET, recombinant enzyme. inhibition, % at 7.35 µM. AID 1822, 2009. M18 aspartyl aminopeptidase (Plasmodium falciparum 3D7). H-Glu-NHMec fluorogenic cleavage. actives 1.2% (n = 290,000);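 active means inhibition above the campaign mean inhibition over all tested compounds plus 3 SD, cut at about 28% in these data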;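 further: 0% = plate median of test compound wells and 100% = 2 mM ZnCl2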
# Neddyl block: inhibitors of cullin neddylation, primary screen, biochemical, TR-FRET, uHTS, NAE and Ubc12; NEDD8-conjugating enzyme Ubc12 (Homo sapiens) + NEDD8-activating enzyme E1 regulatory …; inhibition, % at 25 µM; actives 0.58% (n = 360,000); in the data active means inhibition above about 36%
# Target sequence (P61081 whole entry, looked up): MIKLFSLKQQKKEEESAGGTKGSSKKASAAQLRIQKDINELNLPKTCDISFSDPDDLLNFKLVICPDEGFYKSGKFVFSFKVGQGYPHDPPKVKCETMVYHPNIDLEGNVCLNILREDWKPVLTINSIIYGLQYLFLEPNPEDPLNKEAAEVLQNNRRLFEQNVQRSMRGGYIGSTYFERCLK
# Target sequence (Q13564 whole entry, looked up): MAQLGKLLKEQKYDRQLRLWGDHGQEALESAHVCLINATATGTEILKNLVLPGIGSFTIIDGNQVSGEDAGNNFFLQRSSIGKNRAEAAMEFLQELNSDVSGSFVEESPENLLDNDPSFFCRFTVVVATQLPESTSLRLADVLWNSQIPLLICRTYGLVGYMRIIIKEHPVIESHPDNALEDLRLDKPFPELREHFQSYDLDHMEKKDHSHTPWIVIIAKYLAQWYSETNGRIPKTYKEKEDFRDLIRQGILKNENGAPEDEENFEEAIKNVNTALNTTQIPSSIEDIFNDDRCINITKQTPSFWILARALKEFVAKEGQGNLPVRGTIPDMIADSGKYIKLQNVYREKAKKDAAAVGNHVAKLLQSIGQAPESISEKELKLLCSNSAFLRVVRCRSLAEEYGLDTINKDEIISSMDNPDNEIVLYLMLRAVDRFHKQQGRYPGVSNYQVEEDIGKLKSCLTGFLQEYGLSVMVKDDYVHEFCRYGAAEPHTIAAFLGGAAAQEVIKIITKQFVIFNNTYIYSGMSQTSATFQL
# PfG6PD inh: PfG6PD enzyme inhibitors, primary screen, biochemical, fluorescence intensity, uHTS; glucose-6-phosphate dehydrogenase-6-phosphogluconolactonase (Plasmodium falciparum 3D7); PfGluPho enzyme, NADPH resazurin-diaphorase fluorescence; inhibition, % at 20 µM; actives 0.78% (n = 350,000); AID 504690, 2011;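 active means inhibition reaching at least a set limit at 20 µM in the primary screen, cut at about 59% in these data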;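 further: 0% = DMSO wells with substrate and 100% = DMSO wells lacking glucose-6-phosphate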
# Neddyl inh conf: blockade of NEDD8 conjugation to cullin – biochemical, TR-FRET, single concentration, confirmation. shares compounds with Neddyl block. TR-FRET cullin neddylation biochemical assay. calls only at 25 µM. actives 13% (n = 1,800); in the data active means inhibition above about 40%;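 further: neddylation substrate is the cullin 1 ring ligase complex with SKP2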
# An asterisk follows results filed as active; i = inactive; · = not tested or not shown; + = active, no number. A selection: hits, their analogues and other compounds. The true share with any hit is near 2.2%.
SMILES,HKDC1 inhibitor,PfM18AAP inh,Neddyl block,PfG6PD inh,Neddyl inh conf
COc1cc(NC(=O)C2CSC3(C)CCC(=O)N23)c(OC)cc1Cl (stereo not given),-2,·,8,3,·
CN(C)c1ccc2c(c1)OC(N)=C(C#N)C2c1cccc(F)c1 (stereo not given),7,30*,1,17,·
CCN(CC)S(=O)(=O)c1ccc2oc(SCC(=O)Nc3cc(C)on3)nc2c1,·,·,4,·,·
COc1ccc(-c2[nH]c(-c3cccc(OC)c3)nc2SCC(=O)NCc2ccco2)cc1,0,2,42*,23,i
O=C(CCCc1c[nH]c2ccccc12)N1CCN(c2ccc(N3CCOCC3)nn2)CC1,5,-7,44*,-8,+
CC(C(=O)N(C)C1CCS(=O)(=O)C1)N1C(=O)/C(=C/c2cccs2)SC1=S (stereo not given),3,3,-49,10,·
Cc1ccc(-n2c(SCC(=O)OC(C)C)nnc2-c2ccncc2)cc1,3,10,41*,8,i
COc1cccc(C(c2c(NC(=O)c3ccccc3)sc(C)c2C)N2CCN(C)CC2)c1 (stereo not given),0,-2,41*,-4,i
COc1ccc(CCC(=O)NC2CCCc3ccccc32)cc1OC (stereo not given),0,-1,-5,-8,·
Cc1nc(N2CCN(C(=O)c3ccco3)CC2)c(C#N)c2c1CCCC2,-1,4,48*,-3,i
C=CCn1c(C)cc(C(=O)CSc2nnc(C3CC3)n2C2CC2)c1C,-1,·,4,39,·
O=C(O)C1CCN(C(=O)COc2ccc3c4c(c(=O)oc3c2)CCC4)CC1,8,0,42*,-5,i
COc1ccc(/C=C2\CCCC3C2=NN(C(=O)CSc2ncn[nH]2)C3c2ccc(OC)cc2)cc1 (stereo not given),12,6,44*,2,·
Nc1ccccc1-c1ccccc1N,-1,2,21,5,·
O=S(=O)(c1ccc(Cl)cc1)N1c2ccccc2Oc2nc3ccccc3nc21,3,-2,41*,1,i
COc1ccc(NC(=O)CN(C)C(=O)/C=C/c2cn(-c3ccccc3)nc2-c2cccs2)cc1,1,·,44*,-4,i
CC(=O)OCCNc1cc(Sc2nc3ccccc3[nH]2)c2nonc2c1[N+](=O)[O-],11,-62,-1,65*,·
Cc1cc2cc(CN(CC3CCCO3)C(=S)Nc3ccccc3)c(=O)[nH]c2cc1C (stereo not given),-6,-3,-44,26,·
CC1(OC(=O)CCc2ccccc2)C(=O)C=C2C=C(c3ccc(C#N)cc3)N(CC3CC3)C=C2C1=O (stereo not given),14,·,23,40,·
CCNC1=C(Cl)C(=O)c2ccccc2C1=O,-3,8,-80,-105,·
Cn1ccc2c(-c3cncc4ccccc34)cc3c(c21)C1CCC3O1 (stereo not given),·,·,46*,·,+
CCCn1c(=N)c(C#N)cc2c(=O)n3ccccc3nc21,-13,-2,·,4,·
C/C(=N\NC(=O)c1ccc(N2CCCC2=O)cc1)c1ccc(O)cc1O,-25,28*,63*,-30,i
O=C(c1ccco1)N1CCN(Cc2cc(=O)c(OCc3ccccc3Cl)co2)CC1,-7,·,13,-5,·
Cc1ccn2c(=O)c(C(=O)NCCCN3CCCC3=O)c(O)nc2c1,0,-4,48*,-5,+
SMILES,HKDC1 inhibitor,PfM18AAP inh,Neddyl block,PfG6PD inh,Neddyl inh conf
Nc1ncnc2c1ncn2[C@@H]1O[C@H](COP(=O)(O)O)[C@@H](O)[C@H]1O,-4,2,49*,-4,+
Cc1ccc(-c2c(C(=O)N/N=C/c3ccc(OC(C)C)cc3)nnn2-c2nonc2N)cc1,2,2,45*,-1,i
Cc1ccc(CNC(=O)c2cc(C3CC3)nc3c2cnn3C(C)C)cc1,0,·,43*,18,i
CN(C)c1cccc(C(=O)NCc2ccccc2)c1,-3,6,41*,-3,i
COCCCN1C(=O)C(CC(=O)NCCCCc2ccccc2)CC(C(=O)N2CCOCC2)=C1C (stereo not given),·,·,3,-20,·
Cc1ccc[n+](CC(=O)Nc2ccc([N+](=O)[O-])cc2)c1,-5,-11,-28,3,·
CCN(CC)S(=O)(=O)c1cccc(-c2nn(-c3ccccc3)cc2/C=C(\C#N)C(=O)NCc2ccco2)c1,-8,-8,39*,-2,i
O=C(c1cnn2c(C(F)(F)F)cc(-c3ccc4c(c3)OCO4)nc12)N1CCCCC1,-3,2,44*,-10,i
Cc1ccc(S(=O)(=O)N2CCCCC2)cc1NC(=O)C1CC(=O)N(c2ccc3c(c2)OCCO3)C1 (stereo not given),2,·,-4,-8,·
O=C(COc1ccc2c3c(c(=O)oc2c1)CCCC3)NCCCN1CCOCC1,-2,3,41*,20,i
CC(C)NC(=O)CN1C(=O)CSc2ccc(S(=O)(=O)N3CCCC3)cc21,-4,3,1,-5,·
O=C(NNC(=O)c1ccc(S(=O)(=O)N2CCCCC2)cc1)c1ccc(F)cc1,-5,10,3,3,·
COc1cc(OC)c(-n2cc(-c3ccc(OC)c(OC)c3)[nH]c2=S)cc1Cl,1,32*,-12,48,·
O=C(Cn1cncn1)NCc1ccccc1Br,-7,1,5,-16,·
c1ccc(-c2onc(-c3ccco3)c2-c2ccc3[nH]ccc3c2)cc1,5,1,-2,57,·
CN(Cc1ccccc1)S(=O)(=O)c1nnc(NC(=O)c2ccccc2)s1,-1,-7,6,44,·
CC1Oc2ccccc2C=C1/C=N/NC(=O)c1ccccc1O (stereo not given),-7,13,51*,1,i
CCOC(=O)NC1=NCC(C)(C)S1,-4,·,0,-3,·
CCOc1cc(C2NC(=O)c3ccccc3O2)ccc1OC (stereo not given),-6,-1,44*,4,i
NC(=O)CNc1ncc(C(F)(F)F)cc1Cl,2,1,-3,6,·
Nc1nc(-c2ccc(S(=O)(=O)N3CCCCC3)cc2)cs1,-5,·,45*,-6,·
Cc1cc(Br)ccc1NC(=O)C1CCN(C(=O)c2ccco2)CC1,-4,2,4,-12,·
Cc1ccccc1OCC(=O)OCC(=O)NCCc1ccccc1,-3,·,11,-7,·
CCn1nc(NC(=O)C(C)C)c2cc3ccc(C)cc3nc21,3,1,39*,6,i
CC(=O)Nc1ccc(-c2csc(NNC(=O)c3ccc(C)cc3)n2)cc1,-10,19,0,6,·
O=c1[nH]cc(N=Cc2cc([N+](=O)[O-])ccc2O)c(=O)[nH]1,·,13,·,·,·
Cc1ccc(/C=C/C(=O)OCC(=O)Nc2ccccc2Sc2ccccc2)cc1,-1,0,-1,-1,·
O=C(NNC(=O)c1csc(-c2cnccc2C(F)(F)F)n1)c1ccc(C(F)(F)F)cc1,-7,-13,42*,-6,i

# From PubChem BioAssay
